Measurements reported in ChEMBL document CHEMBL3526138, “Excretion and metabolism of milnacipran in humans after oral administration of milnacipran hydrochloride” (Drug Metab Dispos, 2012).

Key:
Plasma [1] = assay: Plasma concentration in human treated with [14C]-labeled milnacipran hydrochloride at 100 mg, po measured at 0.5 hrs by HPLC analysis; type: ADME, organism-based; conditions: in vivo
Procedure, shortened: (§1)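 Single oral 100 mg [14C] milnacipran hydrochloride in healthy men; blood taken into chilled K3EDTA tubes, plasma spun at ≥2,500 g for 10 min at 4°C and stored at -80°C. Pooled timepoint plasma was extracted and run on phenyl-hexyl HPLC, with 0.5-min fractions counted by LSC. Peak concentration = % of chromatogram radioactivity × pool radioactivity (ng equivalent of milnacipran/mL).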

Plasma [2] = assay: Plasma concentration in human treated with [14C]-labeled milnacipran hydrochloride at 100 mg, po measured at 3 hrs by HPLC analysis; type: ADME, organism-based; conditions: in vivo; procedure, shortened: as §1
[3] = Drug excretion in human urine treated with [14C]-labeled milnacipran hydrochloride at 100 mg, po after 8 to 12 hrs by HPLC analysis; type: ADME, organism-based; conditions: in vivo
Procedure, shortened: (§2)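 Healthy male subjects, single oral 100 mg [14C] milnacipran hydrochloride (1 μCi/mg) after breakfast; urine pooled by interval and kept at -80°C. Urine injected directly (200 µL) onto phenyl-hexyl HPLC, 35°C, gradient ammonium acetate pH 5/methanol at 1 mL/min, with radioactivity flow detection. Metabolite excretion = net peak radioactivity (% of chromatogram, background-subtracted) × urine radioactivity excreted (% of dose); four subjects without emesis, mean.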

[4] = Drug excretion in human urine treated with [14C]-labeled milnacipran hydrochloride at 100 mg, po after 4 to 8 hrs by HPLC analysis; type: ADME, organism-based; conditions: in vivo; procedure, shortened: as §2
Plasma [5] = assay: Plasma concentration in human treated with [14C]-labeled milnacipran hydrochloride at 100 mg, po measured at 1.5 hrs by HPLC analysis; type: ADME, organism-based; conditions: in vivo; procedure, shortened: as §1
[6] = Drug excretion in human urine treated with [14C]-labeled milnacipran hydrochloride at 100 mg, po after 24 to 48 hrs by HPLC analysis; type: ADME, organism-based; conditions: in vivo; procedure, shortened: as §2
Plasma [7] = assay: Plasma concentration in human treated with [14C]-labeled milnacipran hydrochloride at 100 mg, po measured at 12 hrs by HPLC analysis; type: ADME, organism-based; conditions: in vivo; procedure, shortened: as §1
[8] = Drug excretion in human urine treated with [14C]-labeled milnacipran hydrochloride at 100 mg, po after 48 to 72 hrs by HPLC analysis; type: ADME, organism-based; conditions: in vivo; procedure, shortened: as §2
[9] = Drug excretion in human urine treated with [14C]-labeled milnacipran hydrochloride at 100 mg, po up to 4 hrs by HPLC analysis; type: ADME, organism-based; conditions: in vivo; procedure, shortened: as §2
Plasma [10] = assay: Plasma concentration in human treated with [14C]-labeled milnacipran hydrochloride at 100 mg, po measured at 4 hrs by HPLC analysis; type: ADME, organism-based; conditions: in vivo; procedure, shortened: as §1
[11] = Drug excretion in human urine treated with [14C]-labeled milnacipran hydrochloride at 100 mg, po after 0 to 96 hrs by HPLC analysis; type: ADME, organism-based; conditions: in vivo
[12] = Drug excretion in human urine treated with [14C]-labeled milnacipran hydrochloride at 100 mg, po after 12 to 24 hrs by HPLC analysis; type: ADME, organism-based; conditions: in vivo; procedure, shortened: as §2
[13] = Drug excretion in human urine treated with [14C]-labeled milnacipran hydrochloride at 100 mg, po after 72 to 96 hrs by HPLC analysis; type: ADME, organism-based; conditions: in vivo; procedure, shortened: as §2
Plasma [14] = assay: Plasma concentration in human treated with [14C]-labeled milnacipran hydrochloride at 100 mg, po measured at 1 hr by HPLC analysis; type: ADME, organism-based; conditions: in vivo; procedure, shortened: as §1
[15] = Retention time in human urine treated with [14C]-labeled milnacipran hydrochloride at 100 mg, po by HPLC analysis; type: ADME, organism-based; conditions: in vivo
Procedure, shortened: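 Urine from subjects given oral 100 mg [14C] milnacipran hydrochloride was run on a Luna phenyl-hexyl column (250 x 4.6 mm) with guard column at 35°C. Elution used a gradient of ammonium acetate pH 5/water/methanol at 1 mL/min, with in-line radioactivity flow detection and UV at 220 nm.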

Plasma [16] = assay: Plasma concentration in human treated with [14C]-labeled milnacipran hydrochloride at 100 mg, po measured at 6 hrs by HPLC analysis; type: ADME, organism-based; conditions: in vivo; procedure, shortened: as §1
Plasma [17] = assay: Plasma concentration in human treated with [14C]-labeled milnacipran hydrochloride at 100 mg, po measured at 2 hrs by HPLC analysis; type: ADME, organism-based; conditions: in vivo; procedure, shortened: as §1
[18] = Drug excretion in monkey urine at 60 mg/kg, po; type: ADME, organism-based, Macaca mulatta; design: dose 60 mg/kg, route oral; conditions: rhesus monkey, read-out: Drug excretion
[19] = Drug excretion in mouse urine at 100 mg/kg, po; type: ADME, organism-based; design: dose 100 mg/kg, route oral; conditions: read-out: Drug excretion
[20] = Drug excretion in rat urine at 100 mg/kg, po; type: ADME, organism-based; design: dose 100 mg/kg, route oral; conditions: read-out: Drug excretion
[21] = Tmax in human at 100 mg, po by LC-MS/MS analysis; type: ADME, organism-based; conditions: in vivo
Procedure, shortened: (§3)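 Plasma from healthy males after single oral 100 mg [14C] milnacipran hydrochloride, sampled 0.5–120 h. Unchanged drug quantified by validated LC-MS/MS with [2H10] internal standard, C8 column isocratic formic acid/water/methanol; linear 5–2000 ng/mL, LLOQ 5 ng/mL in 25 µL plasma. Non-compartmental analysis; values below LLOQ set to zero; subjects without emesis.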

[22] = Drug excretion in human urine treated with [14C]-labeled milnacipran hydrochloride at 100 mg, po up to 96 hrs by LC-SRM analysis; type: ADME, organism-based; conditions: in vivo
Procedure, shortened: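 0–96 h urine pool analysed by chiral LC-SRM on Chirobiotic V column, ammonium formate-methanol mobile phase, 1 mL/min, column 20°C. Enantiomer proportion from peak areas corrected by urine standard ratio, multiplied by milnacipran excreted in the pool (% of dose).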

[23] = AUC (0 to infinity) in human at 100 mg, po by LC-MS/MS analysis; type: ADME, organism-based; design: dose 100 mg, time infinity, route oral; conditions: plasma; procedure, shortened: as §3
[24] = Half life in human at 100 mg, po by LC-MS/MS analysis; type: ADME, organism-based; conditions: in vivo; procedure, shortened: as §3
[25] = Drug excretion in human urine; type: ADME; conditions: read-out: Drug excretion
[26] = AUC (0 to t) in human at 100 mg, po by LC-MS/MS analysis; type: ADME, organism-based; conditions: plasma; procedure, shortened: as §3
[27] = Half life in human plasma; type: ADME, cell-free
[28] = Tmax in human; type: ADME, organism-based; conditions: in vivo
[29] = Cmax in human at 100 mg, po by LC-MS/MS analysis; type: ADME, organism-based; design: dose 100 mg, route oral; conditions: in vivo; procedure, shortened: as §3

SMILES	Cp (Plasma [1])	Cp (Plasma [2])	Drug excretion [3]	Drug excretion [4]	Cp (Plasma [5])	Drug excretion [6]	Cp (Plasma [7])	Drug excretion [8]	Drug excretion [9]	Cp (Plasma [10])	Drug excretion [11]	Drug excretion [12]	Drug excretion [13]	Cp (Plasma [14])	Retention_time [15]	Cp (Plasma [16])	Cp (Plasma [17])	Drug excretion [22]	also measured
CCNC(=O)[C@@]1(c2ccccc2)CC1CN (some centres not stated)	< 7.8 ng.Eq/ml	24.6 ng.Eq/ml	1.26%	1.35%	< 7.8 ng.Eq/ml	1.36%	13.67 ng.Eq/ml	0.73%	0.92%	19.63 ng.Eq/ml	7.73%	2.06%	0.06%	< 7.8 ng.Eq/ml	11 min	23.46 ng.Eq/ml	< 7.8 ng.Eq/ml		
CCN(CC)C(=O)C1(c2ccccc2)CC1CNC(=O)O[C@@H]1O[C@H](C(=O)O)[C@@H](O)[C@H](O)[C@H]1O (some centres not stated)																			dose excreted [18]: 1.6%; dose excreted [19]: 1%; dose excreted [20]: 0.1%
CCN(CC)C(=O)[C@]1(c2ccccc2)C[C@@H]1CNC(=O)O[C@@H]1O[C@H](C(=O)O)[C@@H](O)[C@H](O)[C@H]1O	26.57 ng.Eq/ml	195.72 ng.Eq/ml	2.36%	5.39%	161.3 ng.Eq/ml	0.76%	50.79 ng.Eq/ml	0.19%	6.26%	234.38 ng.Eq/ml	17.23%	2.36%	Below limit of detection	101.66 ng.Eq/ml	22 min	140.79 ng.Eq/ml	190.14 ng.Eq/ml		
CCN(CC)C(=O)[C@@]1(c2ccccc2)C[C@H]1CNC(=O)O[C@@H]1O[C@H](C(=O)O)[C@@H](O)[C@H](O)[C@H]1O	< 7.8 ng.Eq/ml	16.42 ng.Eq/ml	0.37%	0.64%	< 7.8 ng.Eq/ml	0.28%	< 7.8 ng.Eq/ml	Below limit of detection	0.55%	17.49 ng.Eq/ml	2.14%	0.58%	Below limit of detection	< 7.8 ng.Eq/ml	24 min	< 7.8 ng.Eq/ml	< 7.8 ng.Eq/ml		
CCN(CC)C(=O)C1(c2ccccc2)CC1CN (racemic) [MILNACIPRAN]	33.92 ng.Eq/ml	208.01 ng.Eq/ml	7.17%	14.42%	156.73 ng.Eq/ml	5.45%	87.22 ng.Eq/ml	1.47%	15.54%	214.21 ng.Eq/ml	54.71%	10.87%	0.3%	83.17 ng.Eq/ml	35 min	186.82 ng.Eq/ml	178.93 ng.Eq/ml	54.7%	Tmax [21]: 3.5 h; AUC(0-inf) [23]: 2770 ng·h/mL; half-life [24]: 8.9 h; dose excreted [25]: 50%; AUC(0-t) [26]: 2340 ng·h/mL; half-life [27]: 8 h; Tmax [28]: 2 h; Cmax [29]: 240 ng/mL
CCN(CC)C(=O)C1(c2ccccc2)CC1CN (stereo in doubt) [MILNACIPRAN]																		23.5%	
CCN(CC)C(=O)[C@@]1(c2ccccc2)C[C@H]1CN [LEVOMILNACIPRAN]																		31.2%	
